Source: ChEMBL document CHEMBL3244249, “Studies on vitamin D (calciferol) and its analogues. 15. 24-Nor-1alpha,25-dihydroxyvitamin D3 and 24-nor-25-hydroxy-5,6-trans-vitamin D3” (1978)
Blank lines part the entries; values can stand above or below the molecule they belong to. Calls of active or inactive are those of the source. The rule behind the calls is not given here.

Legend:
[1] = species on record: Gallus gallus; assay: Displacement of [3H]-1-alpha,25-(OH)2-D3 from chicken intestinal cytosol chromatin receptor after 30 mins by scintillation counting relative to 1-alpha,25-(OH)2-D3
How it was run: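 Reconstituted chick intestinal cytosol–chromatin receptor system. Nonradioactive competitor plus tritiated 1α,25-(OH)2-D3 (2 × 10^-8 M, constant saturating) with chromatin (375 μg DNA) in cytosol, incubated 30 min at 25 °C. Chromatin reisolated by centrifugation, washed three times (0.5% Triton X-100, 0.01 M Tris-HCl pH 8.5), and bound tritium counted by liquid scintillation. Expressed as RCI, with 1α,25-(OH)2-D3 set at 100.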

[2] = system: Gallus gallus; assay: Induction of bone calcium mobilization in vitamin-D-deficient chicken assessed per 100 ml of serum at 163 nmol, ip using 45Ca2+ and 40Ca2+ after 5 to 36 hrs; assay type: functional, organism-based
How it was run: (§1)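 Rachitic chicks given a single 163-nmol intraperitoneal dose and sampled between 5 and 36 h afterward. ICA and BCM were read by the Hibberd–Norman procedure: duodenal 45Ca2+/40Ca2+ load, then serum collected 30 min later. ICA was taken as serum radioactivity and BCM as serum calcium by atomic absorption.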

[3] = system: Gallus gallus; assay: Induction of intestinal calcium absorption in vitamin-D-deficient chicken assessed per 0.2 ml of plasma at 163 nmol, ip using 45Ca2+ and 40Ca2+ after 5 to 36 hrs; assay type: functional, organism-based; how it was run: as §1
[4] = system: Gallus gallus; assay: Induction of intestinal calcium absorption in vitamin-D-deficient chicken assessed per 0.2 ml of plasma at 3 nmol, ip using 45Ca2+ and 40Ca2+ after 12 hrs; assay type: functional
How it was run: (§2)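 Rachitic White Leghorn cockerels (4 weeks on a rachitogenic low-calcium diet without vitamin D, zero-calcium diet for the final 3 days) dosed intraperitoneally. Under light ether anesthesia, 5 μCi 45Ca2+ plus 4 mg 40Ca2+ carrier was placed in the duodenum. Birds were decapitated after 30 min. 45Ca radioactivity counted per 0.2 mL serum aliquot (cpm ± SEM). The enhancement ratio is relative to vitamin D-deficient controls.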

[5] = system: Gallus gallus; assay: Induction of intestinal calcium absorption in vitamin-D-deficient chicken assessed per 0.2 ml of plasma at 0.60 nmol, ip using 45Ca2+ and 40Ca2+ after 12 hrs relative to control; assay type: functional; how it was run: as §2
[6] = system: Gallus gallus; assay: Induction of intestinal calcium absorption in vitamin-D-deficient chicken assessed per 0.2 ml of plasma at 0.60 nmol, ip using 45Ca2+ and 40Ca2+ after 12 hrs; assay type: functional; how it was run: as §2
[7] = system: Gallus gallus; assay: Induction of bone calcium mobilization in vitamin-D-deficient chicken assessed per 100 ml of serum at 0.60 nmol, ip using 45Ca2+ and 40Ca2+ after 12 hrs; assay type: functional
How it was run: (§3)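 White Leghorn cockerels raised 4 weeks on a rachitogenic low-calcium diet without vitamin D, switched to a zero-calcium diet 3 days before assay. Analogue given intraperitoneally. Under light ether anesthesia, 5 μCi 45Ca2+ plus 4 mg 40Ca2+ carrier was put into the exposed duodenum. Birds were decapitated 30 min later and blood allowed to clot. Serum Ca2+ measured by atomic absorption on diluted serum, as mg/100 mL ± SEM.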

[8] = system: Gallus gallus; assay: Induction of bone calcium mobilization in vitamin-D-deficient chicken assessed per 100 ml of serum at 3 nmol, ip using 45Ca2+ and 40Ca2+ after 12 hrs; assay type: functional; how it was run: as §3
[9] = system: Gallus gallus; assay: Induction of intestinal calcium absorption in vitamin-D-deficient chicken assessed per 0.2 ml of plasma at 3 nmol, ip using 45Ca2+ and 40Ca2+ after 12 hrs relative to control; assay type: functional; how it was run: as §2
[10] = system: Gallus gallus; assay: Induction of bone calcium mobilization in vitamin-D-deficient chicken assessed per 100 ml of serum at 3.3 nmol, ip using 45Ca2+ and 40Ca2+ after 24 hrs; assay type: functional; how it was run: as §3
[11] = system: Gallus gallus; assay: Induction of intestinal calcium absorption in vitamin-D-deficient chicken assessed per 0.2 ml of plasma at 3.3 nmol, ip using 45Ca2+ and 40Ca2+ after 24 hrs relative to control; assay type: functional; how it was run: as §2
[12] = system: Gallus gallus; assay: Induction of intestinal calcium absorption in vitamin-D-deficient chicken assessed per 0.2 ml of plasma at 3.3 nmol, ip using 45Ca2+ and 40Ca2+ after 24 hrs; assay type: functional; how it was run: as §2
[13] = system: Gallus gallus; assay: Induction of intestinal calcium absorption in vitamin-D-deficient chicken assessed per 0.2 ml of plasma at 62 nmol, ip using 45Ca2+ and 40Ca2+ after 24 hrs relative to control; assay type: functional; how it was run: as §2
[14] = system: Gallus gallus; assay: Induction of intestinal calcium absorption in vitamin-D-deficient chicken assessed per 0.2 ml of plasma at 62 nmol, ip using 45Ca2+ and 40Ca2+ after 14 hrs; assay type: functional; how it was run: as §2
[15] = system: Gallus gallus; assay: Induction of intestinal calcium absorption in vitamin-D-deficient chicken assessed per 0.2 ml of plasma at 0.62 nmol, ip using 45Ca2+ and 40Ca2+ after 14 hrs relative to control; assay type: functional; how it was run: as §2
[16] = system: Gallus gallus; assay: Induction of intestinal calcium absorption in vitamin-D-deficient chicken assessed per 0.2 ml of plasma at 62 nmol, ip using 45Ca2+ and 40Ca2+ after 24 hrs; assay type: functional; how it was run: as §2
[17] = system: Gallus gallus; assay: Induction of bone calcium mobilization in vitamin-D-deficient chicken assessed per 100 ml of serum at 62 nmol, ip using 45Ca2+ and 40Ca2+ after 24 hrs; assay type: functional; how it was run: as §3
[18] = system: Gallus gallus; assay: Induction of intestinal calcium absorption in vitamin-D-deficient chicken assessed per 0.2 ml of plasma at 310 nmol, ip using 45Ca2+ and 40Ca2+ after 14 hrs relative to control; assay type: functional; how it was run: as §2
[19] = system: Gallus gallus; assay: Induction of intestinal calcium absorption in vitamin-D-deficient chicken assessed per 0.2 ml of plasma at 15.5 nmol, ip using 45Ca2+ and 40Ca2+ after 14 hrs relative to control; assay type: functional; how it was run: as §2
[20] = system: Gallus gallus; assay: Induction of intestinal calcium absorption in vitamin-D-deficient chicken assessed per 0.2 ml of plasma at 62 nmol, ip using 45Ca2+ and 40Ca2+ after 18 hrs; assay type: functional; how it was run: as §2
[21] = system: Gallus gallus; assay: Induction of intestinal calcium absorption in vitamin-D-deficient chicken assessed per 0.2 ml of plasma at 0.62 nmol, ip using 45Ca2+ and 40Ca2+ after 14 hrs; assay type: functional; how it was run: as §2
[22] = system: Gallus gallus; assay: Induction of bone calcium mobilization in vitamin-D-deficient chicken assessed per 100 ml of serum at 0.62 nmol, ip using 45Ca2+ and 40Ca2+ after 14 hrs; assay type: functional; how it was run: as §3
[23] = system: Gallus gallus; assay: Induction of intestinal calcium absorption in vitamin-D-deficient chicken assessed per 0.2 ml of plasma at 15.5 nmol, ip using 45Ca2+ and 40Ca2+ after 14 hrs; assay type: functional; how it was run: as §2
[24] = system: Gallus gallus; assay: Induction of bone calcium mobilization in vitamin-D-deficient chicken assessed per 100 ml of serum at 62 nmol, ip using 45Ca2+ and 40Ca2+ after 36 hrs; assay type: functional; how it was run: as §3
[25] = system: Gallus gallus; assay: Induction of intestinal calcium absorption in vitamin-D-deficient chicken assessed per 0.2 ml of plasma at 310 nmol, ip using 45Ca2+ and 40Ca2+ after 14 hrs; assay type: functional; how it was run: as §2
[26] = system: Gallus gallus; assay: Induction of intestinal calcium absorption in vitamin-D-deficient chicken assessed per 0.2 ml of plasma at 62 nmol, ip using 45Ca2+ and 40Ca2+ after 14 hrs relative to control; assay type: functional; how it was run: as §2
[27] = system: Gallus gallus; assay: Induction of intestinal calcium absorption in vitamin-D-deficient chicken assessed per 0.2 ml of plasma at 62 nmol, ip using 45Ca2+ and 40Ca2+ after 18 hrs relative to control; assay type: functional; how it was run: as §2
[28] = system: Gallus gallus; assay: Induction of intestinal calcium absorption in vitamin-D-deficient chicken assessed per 0.2 ml of plasma at 3.1 nmol, ip using 45Ca2+ and 40Ca2+ after 14 hrs relative to control; assay type: functional; how it was run: as §2
[29] = system: Gallus gallus; assay: Induction of intestinal calcium absorption in vitamin-D-deficient chicken assessed per 0.2 ml of plasma at 62 nmol, ip using 45Ca2+ and 40Ca2+ after 36 hrs relative to control; assay type: functional; how it was run: as §2
[30] = system: Gallus gallus; assay: Induction of bone calcium mobilization in vitamin-D-deficient chicken assessed per 100 ml of serum at 15.5 nmol, ip using 45Ca2+ and 40Ca2+ after 14 hrs; assay type: functional; how it was run: as §3
[31] = system: Gallus gallus; assay: Induction of bone calcium mobilization in vitamin-D-deficient chicken assessed per 100 ml of serum at 62 nmol, ip using 45Ca2+ and 40Ca2+ after 18 hrs; assay type: functional; how it was run: as §3
[32] = system: Gallus gallus; assay: Induction of intestinal calcium absorption in vitamin-D-deficient chicken assessed per 0.2 ml of plasma at 3.1 nmol, ip using 45Ca2+ and 40Ca2+ after 14 hrs; assay type: functional; how it was run: as §2
[33] = system: Gallus gallus; assay: Induction of bone calcium mobilization in vitamin-D-deficient chicken assessed per 100 ml of serum at 62 nmol, ip using 45Ca2+ and 40Ca2+ after 14 hrs; assay type: functional; how it was run: as §3
[34] = system: Gallus gallus; assay: Induction of bone calcium mobilization in vitamin-D-deficient chicken assessed per 100 ml of serum at 3.1 nmol, ip using 45Ca2+ and 40Ca2+ after 14 hrs; assay type: functional; how it was run: as §3
[35] = system: Gallus gallus; assay: Induction of bone calcium mobilization in vitamin-D-deficient chicken assessed per 100 ml of serum at 310 nmol, ip using 45Ca2+ and 40Ca2+ after 14 hrs; assay type: functional; how it was run: as §3
[36] = system: Gallus gallus; assay: Induction of intestinal calcium absorption in vitamin-D-deficient chicken assessed per 0.2 ml of plasma at 62 nmol, ip using 45Ca2+ and 40Ca2+ after 36 hrs; assay type: functional; how it was run: as §2

SMILES: C=C1/C(=C\C=C2/CCC[C@]3(C)[C@@H]([C@H](C)CCCC(C)(C)O)CC[C@@H]23)C[C@@H](O)C[C@@H]1O [CALCITRIOL]
Activity [4]: 1320 cpm | Ratio [5]: 3.1 | Activity [6]: 1630 cpm | Activity [7]: 6.6 mg | Activity [2]: Active | Activity [3]: Active | Activity [8]: 6.1 mg | Ratio [9]: 2.5

SMILES: C=C1CC[C@H](O)C/C1=C\C=C1/CCC[C@]2(C)[C@@H]([C@H](C)CCCCC(C)(C)O)CC[C@@H]12
RCI [1]: 0.066%

SMILES: C=C1CC[C@H](O)C/C1=C/C=C1\CCC[C@]2(C)[C@@H]([C@H](C)CCCC(C)C)CC[C@@H]12 [CHOLECALCIFEROL]
Activity [10]: 6.3 mg | Ratio [11]: 4.6 | Activity [12]: 2430 cpm

SMILES: C=C1CC[C@H](O)C/C1=C/C=C1\CCC[C@]2(C)[C@@H]([C@H](C)CCCC(C)(C)O)CC[C@@H]12
Activity [2]: Active | Activity [3]: Active

Further lines, with some results ahead:

RCI [1]: 0.1%
SMILES: C=C1CC[C@H](O)C/C1=C\C=C1/CCC[C@]2(C)[C@@H]([C@H](C)CCC(C)(C)O)CC[C@@H]12
Activity [2]: inactive | Activity [3]: inactive

RCI [1]: 0.58%
SMILES: C=C1CC[C@H](O)C/C1=C\C=C1/CCC[C@]2(C)[C@@H]([C@H](C)CCCC(C)(C)O)CC[C@@H]12
Activity [2]: Active | Activity [3]: Active

RCI [1]: 46%
SMILES: C=C1/C(=C\C=C2/CCC[C@]3(C)[C@@H]([C@H](C)CCC(C)(C)O)CC[C@@H]23)C[C@@H](O)C[C@@H]1O
Ratio [13]: 1.5 | Activity [14]: 930 cpm | Ratio [15]: 0.8 | Activity [16]: 770 cpm | Activity [17]: 5.4 mg | Ratio [18]: 2.9 | Ratio [19]: 1.3 | Activity [20]: 1470 cpm | Activity [21]: 420 cpm | Activity [22]: 4.8 mg | Activity [23]: 680 cpm | Activity [24]: 4.3 mg | Activity [25]: 1530 cpm | Ratio [26]: 1.8 | Ratio [27]: 2.8 | Ratio [28]: 1.1 | Ratio [29]: 1.1 | Activity [30]: 5.1 mg | Activity [31]: 5.6 mg | Activity [32]: 560 cpm | Activity [33]: 5 mg | Activity [34]: 4.4 mg | Activity [35]: 6.5 mg | Activity [36]: 590 cpm
